Measured values published in ChEMBL document CHEMBL1139103, “Identification of novel glycine sulfonamide antagonists for the EP1 receptor” (Bioorg Med Chem Lett, 2007).

target: T1, Prostaglandin E2 receptor EP1 subtype (Homo sapiens, UniProt P34995); experiment: Antagonist activity at human EP1 expressed in CHOK1 cells receptor assessed as inhibition of intracellular calcium mobilization by FLIPR assay; assay type: functional, cell-based, CHO-K1
T1 sequence (P34995 whole entry): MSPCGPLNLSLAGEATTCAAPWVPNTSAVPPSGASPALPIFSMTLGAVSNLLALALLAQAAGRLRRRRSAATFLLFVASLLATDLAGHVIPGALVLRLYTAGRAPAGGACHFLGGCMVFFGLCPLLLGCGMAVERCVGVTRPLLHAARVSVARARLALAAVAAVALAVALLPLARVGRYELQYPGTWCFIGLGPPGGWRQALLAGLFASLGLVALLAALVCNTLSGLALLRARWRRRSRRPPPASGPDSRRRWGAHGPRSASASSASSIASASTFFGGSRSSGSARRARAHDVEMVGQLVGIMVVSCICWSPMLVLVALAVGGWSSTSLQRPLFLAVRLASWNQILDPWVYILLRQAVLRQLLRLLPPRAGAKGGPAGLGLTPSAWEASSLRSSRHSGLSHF
How it was run: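 Stable EP1- or EP3-transfected CHO-K1 whole cells loaded with calcium-sensitive dye Fluo-3; inhibition of PGE2-evoked intracellular Ca2+ mobilisation read on a fluorimetric imaging plate reader (FLIPR). IC50s converted to pKi. Means of at least two experiments unless specified.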

`CCc1ccccc1N(CC(=O)NCCc1ccc(OC)c(OC)c1)S(=O)(=O)c1ccc(C#N)cc1` and `CCc1ccccc1N(CC(=O)NCCc1ccc(OC)c(OC)c1)S(=O)(=O)c1ccc(Br)cc1` are within 1.5-fold of each other in Ki: 31.6 nM for the first, 28.8 nM for the second.

Going from `CCc1ccccc1N(CC(=O)NCc1ccc(Br)cc1)S(=O)(=O)c1ccc(C)cc1` to `CCc1ccccc1N(CC(=O)NCc1ccccc1F)S(=O)(=O)c1ccc(C)cc1`, the Ki rises from 22.9 nM to 135 nM (5.9-fold).

Going from `CCc1ccccc1N(CC(=O)NCc1ccccc1OC)S(=O)(=O)c1ccc(C)cc1` to `CCc1ccccc1N(CC(=O)NCc1cccc(OC(F)(F)F)c1)S(=O)(=O)c1ccc(C)cc1`, the Ki falls from 1070 nM to 427 nM (2.5-fold).

`COc1ccc(N(CC(=O)NCCc2ccc(OC)c(OC)c2)S(=O)(=O)c2ccc(C)cc2)cc1` and `COc1ccc(CCNC(=O)CN(c2ccc(C)cc2)S(=O)(=O)c2ccc(C)cc2)cc1OC` cannot be ordered by Ki: over 1580 nM for the first, over 1120 nM for the second.

First: Cc1ccc(S(=O)(=O)N(CC(=O)NCCc2ccc(NS(C)(=O)=O)cc2)c2ccccc2C)cc1
Second: Cc1ccc(S(=O)(=O)N(CC(=O)NCCc2ccc(Cl)cc2)c2ccccc2C)cc1
The Ki of the first is 7.4-fold lower: 89.1 nM for the first, 661 nM for the second. The first binds more tightly here.

First: COc1ccc(CCNC(=O)CN(c2ccccc2C)S(=O)(=O)c2ccc(C)cc2)c(F)c1OC
Second: COc1ccc(CCNC(=O)CN(c2ccccc2C)S(=O)(=O)c2ccc(C)cc2)cc1OC
The Ki of the first is 1.7-fold higher: 66.1 nM for the first, 38.9 nM for the second. The second binds more tightly here.

First: COc1ccc(CCNC(=O)CN(c2cccc(C)c2C)S(=O)(=O)c2ccc(C)cc2)cc1OC
Second: COc1ccc(CCNC(=O)CN(c2cccc(C)c2)S(=O)(=O)c2ccc(C)cc2)cc1OC
The Ki of the first is 4.8-fold lower: 12.9 nM for the first, 61.7 nM for the second.

First: CCc1ccccc1N(CC(=O)NCCc1ccc(OC)c(OC)c1)S(=O)(=O)c1ccccc1C
Second: CCc1ccccc1N(CC(=O)NCCc1ccc(OC)c(OC)c1)S(=O)(=O)c1ccccc1Cl
The Ki of the first is 12-fold lower: 166 nM for the first, 2000 nM for the second. The first binds more tightly here.

Going from `COc1ccc(CCNC(=O)CN(c2cccc(Cl)c2)S(=O)(=O)c2ccc(C)cc2)cc1OC` to `COc1ccc(CCNC(=O)CN(c2cccc(Br)c2)S(=O)(=O)c2ccc(C)cc2)cc1OC`, the Ki falls from 61.7 nM to 34.7 nM (1.8-fold). The second binds more tightly here.

Compared with `CCc1ccccc1N(CC(=O)NCCc1ccc(OC)c(OC)c1)S(=O)(=O)c1cccc(OC(F)(F)F)c1`, `CCc1ccccc1N(CC(=O)NCCc1ccc(OC)c(OC)c1)S(=O)(=O)c1ccc(OC(F)(F)F)cc1` is 10-fold lower in Ki: 708 nM for the first, 69.2 nM for the second. The second binds more tightly here.

First: COc1ccc(CCNC(=O)CN(c2ccc(F)cc2)S(=O)(=O)c2ccc(C)cc2)cc1OC
Second: COc1ccc(CCNC(=O)CN(c2ccc(Cl)cc2)S(=O)(=O)c2ccc(C)cc2)cc1OC
The Ki of the first is higher: over 1580 nM for the first, 1290 nM for the second. The second binds more tightly here.

First: CCc1ccccc1N(CC(=O)NCCc1ccc(OC)c(OC)c1)S(=O)(=O)c1cccc(C#N)c1
Second: COc1ccc(CCNC(=O)CN(c2ccccc2C)S(=O)(=O)c2ccccc2)cc1OC
The Ki of the first is 3.1-fold lower: 240 nM for the first, 741 nM for the second.

Compared with `COc1ccc(CCNC(=O)CN(c2ccc(Br)cc2)S(=O)(=O)c2ccc(C)cc2)cc1OC`, `COc1ccc(CCNC(=O)CN(c2ccccc2)S(=O)(=O)c2ccc(C)cc2)cc1OC` is lower in Ki: over 3800 nM for the first, 589 nM for the second. The second binds more tightly here.
